Results as given in ChEMBL document CHEMBL1208768, “Synthesis, selective anti-Helicobacter pylori activity, and cytotoxicity of novel N-substituted-2-oxo-2H-1-benzopyran-3-carboxamides” (Bioorg Med Chem Lett, 2010).
≈ marks a conversion by molar mass, not a printed value. Calls of active or inactive are those of the source. The calls are words filed in the database; no cut-off is given here.

Assays:
Staphylococcus hominis = assay: Antibacterial activity against Staphylococcus hominis after 18 to 22 hrs by broth microdilution method; assay type: functional
Method in brief: (§1)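 Clinical respiratory-tract isolates from patients, subcultured for purity and identified conventionally. Broth microdilution per NCCLS in Mueller–Hinton II broth; each plate had growth controls (bacteria, no compound) and medium-only controls. Incubation 18–22 h at 35 °C. MIC taken as the lowest concentration giving complete growth inhibition by unaided eye.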

[1] = Cytotoxicity against human EAhy926 cells assessed as cell survival at 5 ug/mL after 24 hrs by trypan blue exclusion assay; assay type: cell-based, EA.hy 926; conditions: read-out: Survival
Method in brief: (§2)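 EAhy cells in DMEM (high glucose) with 10% FBS, at 1 × 10⁵/mL in exponential growth and 60–70% confluent, were exposed 24 h at 37 °C to compounds from DMSO stocks (final DMSO ≤0.5%). Controls were cells alone or with DMSO, and 1 mM sodium nitroprusside as positive control. Cells were scraped, mixed 1:1 with 0.4% Trypan blue and counted on a hemocytometer by two operators. Result given as % viable cells.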

[2] = tested on: Staphylococcus epidermidis; assay: Antibacterial activity against Staphylococcus epidermidis after 18 to 22 hrs by broth microdilution method; assay type: functional; method in brief: as §1
Enterococcus faecalis = assay: Antibacterial activity against Streptococcus faecalis after 18 to 22 hrs by broth microdilution method; assay type: functional; method in brief: as §1
Klebsiella oxytoca = assay: Antibacterial activity against Klebsiella oxytoca after 18 to 22 hrs by broth microdilution method; assay type: functional; method in brief: as §1
[3] = Cytotoxicity against human EAhy926 cells assessed as cell survival at 0.5 ug/mL after 24 hrs by trypan blue exclusion assay; assay type: cell-based, EA.hy 926; conditions: read-out: Survival; method in brief: as §2
Enterobacter = assay: Antibacterial activity against Enterobacter after 18 to 22 hrs by broth microdilution method; assay type: functional; method in brief: as §1
Staphylococcus aureus = assay: Antibacterial activity against Staphylococcus aureus after 18 to 22 hrs by broth microdilution method; assay type: functional; method in brief: as §1
[4] = Cytotoxicity against human EAhy926 cells assessed as cell survival at 0.5 ug/mL after 24 hrs by MTT assay; assay type: cell-based, EA.hy 926; conditions: read-out: Survival
Helicobacter pylori [5] = assay: Antibacterial activity against metronidazole-resistant Helicobacter pylori isolate 8 after 72 hrs by agar dilution method; assay type: functional; conditions: isolate 8, 72 h
Method in brief: (§3)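 H. pylori clinical isolates (ATCC 43504 control each session) stored at -80 °C and subcultured twice on Columbia agar with 10% horse serum and 0.25% yeast extract. Suspensions of 0.5 McFarland were spotted by Steer's replicator at about 5 × 10⁵ CFU/spot onto agar with twofold compound dilutions. Plates were incubated 72 h at 37 °C in 10% CO₂. MIC was the lowest concentration without visible growth.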

Proteus vulgaris = assay: Antibacterial activity against Proteus vulgaris after 18 to 22 hrs by broth microdilution method; assay type: functional; method in brief: as §1
Candida albicans = assay: Antifungal activity against Candida albicans after 24 hrs by broth microdilution method; assay type: functional
Method in brief: (§4)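 Candida isolates from respiratory-tract specimens, tested by NCCLS broth microdilution in Sabouraud dextrose broth. Serial compound dilutions inoculated to 10³/mL, with fungus-only and medium-only controls. Incubated 24 h at 37 °C. MIC was the lowest concentration with complete visible growth inhibition.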

AGS (Homo sapiens) = assay: Cytotoxicity against human AGS cells assessed as cell survival at 50 ug/mL after 24 hrs by MTT assay
Helicobacter pylori [6] = assay: Antibacterial activity against Helicobacter pylori ATCC 43504 clinical isolates after 72 hrs by agar dilution method; assay type: functional; conditions: ATCC 43504, 72 h
Method in brief: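 Agar dilution per NCCLS. Twenty clinical strains from duodenal ulcer or gastritis patients, with ATCC 43504 as control in each session, were subcultured twice on Columbia agar plus 10% horse serum and 0.25% yeast extract (72 h, 37 °C, 10% CO₂). Inoculum of 0.5 McFarland in Wilkins Chalgren broth, about 5 × 10⁵ CFU/spot by Steer's replicator. Plates held twofold compound dilutions down to 0.0039 µg/mL and were incubated 72 h at 37 °C, 10% CO₂. MIC was the lowest concentration inhibiting visible growth.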

[7] = Cytotoxicity against human EAhy926 cells assessed as cell survival at 0.05 ug/mL after 24 hrs by trypan blue exclusion assay; assay type: cell-based, EA.hy 926; conditions: read-out: Survival; method in brief: as §2
Helicobacter pylori [8] = assay: Antibacterial activity against metronidazole-resistant Helicobacter pylori isolate 1 after 72 hrs by agar dilution method; assay type: functional; conditions: isolate 1, 72 h; method in brief: as §3
Pichia kudriavzevii = assay: Antifungal activity against Candida krusei after 24 hrs by broth microdilution method; assay type: functional; method in brief: as §4
Klebsiella aerogenes = assay: Antibacterial activity against Enterobacter aerogenes after 18 to 22 hrs by broth microdilution method; assay type: functional; method in brief: as §1
[9] = Cytotoxicity against human EAhy926 cells assessed as cell survival at 50 ug/mL after 24 hrs by trypan blue exclusion assay; assay type: cell-based, EA.hy 926; conditions: read-out: Survival; method in brief: as §2
[10] = tested on: Staphylococcus haemolyticus; assay: Antibacterial activity against Staphylococcus haemolyticus after 18 to 22 hrs by broth microdilution method; assay type: functional; method in brief: as §1
Klebsiella pneumoniae = assay: Antibacterial activity against Klebsiella pneumoniae after 18 to 22 hrs by broth microdilution method; assay type: functional; method in brief: as §1
Citrobacter freundii = assay: Antibacterial activity against Citrobacter freundii after 18 to 22 hrs by broth microdilution method; assay type: functional; method in brief: as §1
[11] = Cytotoxicity against human EAhy926 cells assessed as cell survival at 5 ug/mL after 24 hrs by MTT assay; assay type: cell-based, EA.hy 926; conditions: read-out: Survival
[Candida] sake = Antifungal activity against Candida sake after 24 hrs by broth microdilution method; assay type: functional; conditions: Fermentozyma sake; method in brief: as §4
AGS [12] = assay: Antiinflammatory activity in human AGS cells assessed as inhibition of IL-8 production at 5 ug/mL after 24 hrs; assay type: functional, cell-based
Method in brief: (§5)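 AGS gastric adenocarcinoma cells were grown in F-12K with 10% FBS. They were seeded at 1 × 10⁵/mL for 24 h, preincubated 1 h with compound at 5 or 0.5 µg/mL, then exposed to H. pylori.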

Escherichia coli = assay: Antibacterial activity against Escherichia coli after 18 to 22 hrs by broth microdilution method; assay type: functional; method in brief: as §1
AGS [13] = assay: Antiinflammatory activity in human AGS cells assessed as inhibition of IL-8 production at 0.5 ug/mL after 24 hrs; assay type: functional, cell-based; method in brief: as §5
Helicobacter pylori [14] = assay: Antibacterial activity against metronidazole-resistant Helicobacter pylori NCTC 11637 after 72 hrs by agar dilution method; assay type: functional; conditions: NCTC 11637, 72 h; method in brief: as §3
Helicobacter pylori [15] = assay: Antibacterial activity against metronidazole-resistant Helicobacter pylori isolate 18 after 72 hrs by agar dilution method; assay type: functional; conditions: isolate 18, 72 h; method in brief: as §3
Helicobacter pylori [16] = assay: Antibacterial activity against metronidazole-resistant Helicobacter pylori isolate 20 after 72 hrs by agar dilution method; assay type: functional; conditions: isolate 20, 72 h; method in brief: as §3

Compound | MIC (Staphylococcus hominis) | viability at 24 h, 5 ug/mL [1] | MIC [2] | MIC (Enterococcus faecalis) | MIC (Klebsiella oxytoca) | MIC (Enterobacter) | MIC (Staphylococcus aureus) | viability at 24 h, 0.5 ug/mL [4] | MIC (Helicobacter pylori [5]) | MIC (Proteus vulgaris) | MIC (Candida albicans) | MIC50 (Helicobacter pylori [6]) | MIC90 (Helicobacter pylori [6]) | viability at 24 h, 0.05 ug/mL [7] | MIC (Helicobacter pylori [8]) | MIC (Pichia kudriavzevii) | MIC (Klebsiella aerogenes) | viability at 24 h, 50 ug/mL [9] | MIC [10] | MIC (Klebsiella pneumoniae) | also measured
CCOC(=O)c1ccc(NC(=O)c2cc3cc(OC)ccc3oc2=O)cc1 | > 128 µg/mL | 42% | > 128 µg/mL | > 128 µg/mL | > 128 µg/mL | > 128 µg/mL | > 128 µg/mL | 98% | 4 µg/mL (≈ 10.9 µM) | > 128 µg/mL | > 128 µg/mL | 4 µg/mL (≈ 10.9 µM) | 8 µg/mL (≈ 21.8 µM) | 72% | 8 µg/mL (≈ 21.8 µM) | > 128 µg/mL | > 128 µg/mL | 36% | > 128 µg/mL | > 128 µg/mL | viability at 24 h, 0.5 ug/mL [3]: 67%; viability at 24 h, 50 ug/mL (AGS (Homo sapiens)): 41%; MIC (Citrobacter freundii): > 128 µg/mL; viability at 24 h, 5 ug/mL [11]: 58%; MIC ([Candida] sake): > 128 µg/mL; inhibition (AGS [12]): inactive; MIC (Escherichia coli): > 128 µg/mL; inhibition (AGS [13]): inactive; MIC (Helicobacter pylori [14]): 4 µg/mL (≈ 10.9 µM); MIC (Helicobacter pylori [15]): 4 µg/mL (≈ 10.9 µM); MIC (Helicobacter pylori [16]): 4 µg/mL (≈ 10.9 µM)
O=C(O)c1ccc(NC(=O)c2cc3ccc(O)cc3oc2=O)cc1 | > 128 µg/mL | 92% | > 128 µg/mL | > 128 µg/mL | > 128 µg/mL | > 128 µg/mL | > 128 µg/mL | 99% | 4 µg/mL (≈ 12.3 µM) | > 128 µg/mL | > 128 µg/mL | 8 µg/mL (≈ 24.6 µM) | 16 µg/mL (≈ 49.2 µM) | 98% | 8 µg/mL (≈ 24.6 µM) | > 128 µg/mL | > 128 µg/mL | 82% | > 128 µg/mL | > 128 µg/mL | viability at 24 h, 0.5 ug/mL [3]: 93%; viability at 24 h, 50 ug/mL (AGS (Homo sapiens)): 77%; MIC (Citrobacter freundii): > 128 µg/mL; viability at 24 h, 5 ug/mL [11]: 99%; MIC ([Candida] sake): > 128 µg/mL; inhibition (AGS [12]): inactive; MIC (Escherichia coli): > 128 µg/mL; inhibition (AGS [13]): inactive; MIC (Helicobacter pylori [14]): 8 µg/mL (≈ 24.6 µM); MIC (Helicobacter pylori [15]): 8 µg/mL (≈ 24.6 µM); MIC (Helicobacter pylori [16]): 8 µg/mL (≈ 24.6 µM)
CCOC(=O)c1ccc(NC(=O)c2cc3cc(C)ccc3oc2=O)cc1 | > 128 µg/mL | 59% | > 128 µg/mL | > 128 µg/mL | > 128 µg/mL | > 128 µg/mL | > 128 µg/mL | 99% | 8 µg/mL (≈ 22.8 µM) | > 128 µg/mL | > 128 µg/mL | 4 µg/mL (≈ 11.4 µM) | 8 µg/mL (≈ 22.8 µM) | 80% | 8 µg/mL (≈ 22.8 µM) | > 128 µg/mL | > 128 µg/mL | 14% | > 128 µg/mL | > 128 µg/mL | viability at 24 h, 0.5 ug/mL [3]: 77%; viability at 24 h, 50 ug/mL (AGS (Homo sapiens)): 63%; MIC (Citrobacter freundii): > 128 µg/mL; viability at 24 h, 5 ug/mL [11]: 81%; MIC ([Candida] sake): > 128 µg/mL; inhibition (AGS [12]): inactive; MIC (Escherichia coli): > 128 µg/mL; inhibition (AGS [13]): inactive; MIC (Helicobacter pylori [14]): 4 µg/mL (≈ 11.4 µM); MIC (Helicobacter pylori [15]): 2 µg/mL (≈ 5.69 µM); MIC (Helicobacter pylori [16]): 2 µg/mL (≈ 5.69 µM)
COc1ccc2oc(=O)c(C(=O)Nc3ccc(C(=O)O)cc3)cc2c1 | > 128 µg/mL | 69% | > 128 µg/mL | > 128 µg/mL | > 128 µg/mL | > 128 µg/mL | > 128 µg/mL | 99% | 4 µg/mL (≈ 11.8 µM) | > 128 µg/mL | > 128 µg/mL | 4 µg/mL (≈ 11.8 µM) | 8 µg/mL (≈ 23.6 µM) | 85% | 8 µg/mL (≈ 23.6 µM) | > 128 µg/mL | > 128 µg/mL | 62% | > 128 µg/mL | > 128 µg/mL | MIC (Citrobacter freundii): > 128 µg/mL; viability at 24 h, 5 ug/mL [11]: 99%; MIC ([Candida] sake): > 128 µg/mL; inhibition (AGS [12]): inactive; MIC (Escherichia coli): > 128 µg/mL; inhibition (AGS [13]): inactive; MIC (Helicobacter pylori [14]): 4 µg/mL (≈ 11.8 µM); MIC (Helicobacter pylori [15]): 4 µg/mL (≈ 11.8 µM); MIC (Helicobacter pylori [16]): 4 µg/mL (≈ 11.8 µM)
